# Screening results: PubChem, several laboratories
# NPY-Y2 PAM-ag – potentiators or agonists of human neuropeptide Y receptor Y2; cells expressing NPY-Y2, potentiator/agonist read-out; activation, % at 3.6 µM; AID 1359; P49146; hit rate 0.45% among 220,000; in the data active means activation above about 27%;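 further: cells stimulated with NPY near EC25 plus isoproterenol at EC100; 0% = vehicle plus submaximal agonist and 100% = vehicle plus saturating agonist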
# Target sequence (P49146 whole entry, looked up): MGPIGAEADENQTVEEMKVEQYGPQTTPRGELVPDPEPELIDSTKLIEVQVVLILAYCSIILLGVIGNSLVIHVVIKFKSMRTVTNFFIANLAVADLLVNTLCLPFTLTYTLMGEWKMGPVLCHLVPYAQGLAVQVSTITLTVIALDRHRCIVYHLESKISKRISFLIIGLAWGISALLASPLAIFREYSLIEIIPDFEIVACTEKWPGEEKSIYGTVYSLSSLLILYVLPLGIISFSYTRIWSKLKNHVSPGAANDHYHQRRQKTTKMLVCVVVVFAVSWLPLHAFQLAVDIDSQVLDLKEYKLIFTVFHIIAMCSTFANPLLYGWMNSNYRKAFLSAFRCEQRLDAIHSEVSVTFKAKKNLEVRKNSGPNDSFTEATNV
# NPY-Y1 antag – blocks the human neuropeptide Y Y1 receptor; P25929; HEK293-CNG Y1 cells, membrane potential fluorescence; NPY at EC95, then isoproterenol; inhibition, % at 3.6 µM; hit rate 1% among 200,000; AID 1040;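 active means inhibition above the campaign mean inhibition of all tested compounds plus 3 SD, cut at about 20% in these data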;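 further: 0% = DMSO wells given NPY plus isoproterenol and 100% = isoproterenol alone without NPY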
#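 Test system: HEK293 cells co-expressing NPY Y1 receptor and cyclic-nucleotide gated channel; Also added: NPY (25 nM), isoproterenol (1 µM), Ro 20-1724 (25 µM); Compound dosing: one concentration, 3.6 µM, in 0.4% DMSO; Timing: dye 3 h, compound 60 min room temperature, stimulation 45 min; Technique: Membrane-potential fluorescent dye readout.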
# INS promoter inh – TRM-6 insulin promoter activity inhibition. AID 1273. TRM-6 cells, insulin promoter-eGFP reporter, imaging; reporter expression induced with tamoxifen. hit rate 0.9% among 130,000. inhibition, % at 2 µM;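 active means inhibition above the mean plus 3 SD, with well images judged a real hit on visual review, cut at about 60% in these data, passing the limit was not always enough; inconclusive means inhibition over the cutoff but images rejected on review; inactive means inhibition not above the cutoff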
# NPY1 pot ag – potentiates or activates human NPY-Y1 receptor | P25929 | NPY-Y1 expressing cells, potentiator/agonist activation | activation, % at 3.6 µM | hit rate 0.37% among 220,000 | AID 1304; in the data active means activation above about 33%, passing the limit was not always enough;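 further: cells stimulated with NPY at EC10 then isoproterenol at EC100; 0% = low agonist plus stimulus and 100% = saturating agonist plus stimulus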
# Ins promoter up – MIN6 insulin promoter up-regulation; MIN6 insulin promoter-GFP reporter, high-content imaging; hits give high values; z-score at 5 µM; hit rate 0.3% among 190,000;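 active means z-score above 3 at 5 µM with at least 500 cells counted in the well; inconclusive means wells under 500 cells, flagged as cytotoxic or low count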
# NPY Y2 blocker – blocks the human neuropeptide Y Y2 receptor. NPY-Y2 expressing cells, antagonist mode. inhibition, % at 2.7 µM. hit rate 0.99% among 140,000. AID 793;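 further: 0% = vehicle with agonist challenge and 100% = reference antagonist with challenge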
# NPY-Y1 ant conf – human NPY-Y1 antagonism, confirmation; shares compounds with NPY-Y1 antag; HEK293-CNG NPY-Y1, membrane potential fluorescence, cAMP; NPY challenge against isoproterenol-raised cAMP; inhibition, % at 3.6 µM; hit rate 21% among 1,200; in the data active means inhibition above about 20%;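 further: 0% = vehicle with agonist plus stimulus and 100% = stimulus alone without agonist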
# NPY-Y2 antag ct – human NPY-Y2 antagonism in NPY-Y1 counter-screen; inhibition, % at 3.6 µM; shares compounds with NPY-Y1 antag; hit rate 28% among 1,200; HEK293 NPY-Y2 CNG membrane potential fluorescence; cells given NPY, then isoproterenol;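 further: 0% = DMSO with agonist challenge and 100% = reference antagonist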
# The depositor's hits bear a star; u = inconclusive; x = no result shown. Hits are enriched below; roughly 2.5% of the tested compounds scored in any of these assays. Unless noted, no stated cut-off is given here; in the data, active means inhibition above about 17%; inactive means the rest.
SMILES,NPY-Y2 PAM-ag,NPY-Y1 antag,INS promoter inh,NPY1 pot ag,Ins promoter up,NPY Y2 blocker,NPY-Y1 ant conf,NPY-Y2 antag ct
Cc1cccc(OCCNC(=O)c2ccc(Oc3ccc(C(F)(F)F)cc3[N+](=O)[O-])cc2)c1,-27,22*,x,-41,0.4,9,28*,15
Cc1ccc(Cc2cnc(NC(=O)/C(C#N)=C/c3ccc(-c4ccccc4[N+](=O)[O-])o3)s2)cc1,-19,27*,-28,-24,-0.81,15,50*,46*
O=S(=O)(c1ccc(Cl)cc1)N1CCC(N2CCOCC2)CC1,-13,-3,x,-18,0.94,4,x,x
Cc1cc(C(C)(C)C)oc1C(=O)N(CC(=O)NC1CCCC1)c1ccc(F)cc1,0,27*,-19,-4,-0.5,15,6,6
CCCn1c(SCC(=O)N2CCCC(C)C2)nnc1-c1ccccn1 (configuration not stated),3,2,x,-7,-0.24,x,x,x
c1cn2c(Nc3ccc4c(c3)OCCO4)c(-c3ccc(N4CCOCC4)cc3)nc2cn1,-19,x,x,18,0.84,x,x,x
NC(=O)C1CCN(CC(=O)Nc2cccnc2Cl)CC1,-6,2,x,3,x,x,x,x
CCOc1ncccc1C(=O)N1CCN(c2cccc(C)c2C)CC1,-22,24*,x,-18,x,x,9,10
C[N+](C)(C)C(Cc1c[nH]c2ccccc12)C(=O)[O-] (configuration not stated),x,x,x,x,-0.44,x,x,x
COc1ccccc1NS(=O)(=O)c1ccc2oc(SCc3ccc(F)cc3)nc2c1,1,-6,8,10,0.13,5,x,x
Brc1ccc(-c2csc(Nc3nc(-c4ccc(Br)cc4)cs3)n2)cc1,-12,x,x,-11,-0.37,x,x,x
OC(CNCCc1ccc(C(F)(F)F)cc1)COc1ccc2ccccc2c1 (configuration not stated),-11,3,14,-32,0.73,12,x,x
CC(Nc1nc(-c2ccc3c(c2)NC(=O)CO3)cs1)c1ccccc1 (configuration not stated),13,-3,x,6,-0.73,x,x,x
COc1cccc(Oc2cn[nH]c2-c2ccc(O)cc2O)c1,15,153*,-15,-22,-0.18,7,61*,4
Cc1cc(C)c(OC2(c3ccccc3)OC(=O)c3ccccc32)c(C)c1 (configuration not stated),-17,31*,-58,-8,0.42,16,11,7
CCCn1nnc(NC(=O)COc2ccc(Cl)cc2)n1,1,0,7,10,2.1,4,x,x
COc1cc(/C=N/NC(=O)Cn2cnc3c2c(=O)n(C)c(=O)n3C)ccc1O,10,x,x,11,0.06,x,x,x
CC(C)Oc1ccc(C(=O)Nc2cccc3cccnc23)cc1,-25,22*,x,-20,-0.14,x,16,24*
NC(=O)C(c1ccccc1)C1CCCC1 (configuration not stated),-14,-3,-106,-17,0.32,4,x,x
COc1ccc(N=c2oc3cc(O)ccc3cc2C(=O)NCC2CCCO2)cc1 (configuration not stated),-9,33*,x,-17,-0.91,17,11,6
COc1ccccc1CN(Cc1cc2cc(C)ccc2[nH]c1=O)Cc1nnnn1Cc1ccco1,-9,33*,x,-18,x,15,21*,10
Cn1nccc1C(=O)Nn1cnnc1,4,-1,x,-9,-0.15,0,x,x
COc1ccc([N+](=O)[O-])cc1N(CC(O)CN(CC(C)C)CC(C)C)S(=O)(=O)c1ccccc1 (configuration not stated),-13,69*,-37,-22,-1.2,17,30*,14
COc1ccc2c(c1OC)C(=O)N(c1ccc(C)cc1)C2,-24,x,x,15,0.53,x,x,x
CCOC(=O)C(CO)(NC(C)=O)C(=O)OCC,-13,25*,x,0,-0.09,11,9,7
CCCOc1ccccc1C1CC(=O)NC2=C1C(=O)CCC2 (configuration not stated),8,-3,x,23,-1.1,4,x,x
CN(C)Cc1cc(CCNC(=O)c2ccc(Cl)cc2)ccc1O,5,22*,x,-11,-0.04,2,-1,2
